In ChEMBL document CHEMBL1136803, “Azasterols as inhibitors of sterol 24-methyltransferase in Leishmania species and Trypanosoma cruzi” (J Med Chem, 2003):
Values joined by “and” are separate entries in the source; they are usually repeats but may differ in a detail not shown here. Equal values may be shown once.

What was measured:
[1] = Evaluated for its toxicity against KB cells; format: cell-based; details: Homo sapiens
Outline: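 KB cells seeded at 4 × 10⁴/mL in RPMI 1640 + 10% HIFCS, 24 h at 37 °C, 5% CO₂, then exposed to 300, 30, 3 and 0.3 μg/mL in triplicate for 72 h; podophyllotoxin positive control. AlamarBlue added for 2–4 h, fluorescence at EX/EM 530/585 nm; ED₅₀ relative to blanks and untreated controls.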

[2] = tested on: Leishmania amazonensis; assay: In vitro inhibitory concentration against Leishmania amazonensis intracellular amastigotes; format: functional, organism-based
Outline: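 Swiss mouse peritoneal macrophages adhered 24 h at 37 °C, 5% CO₂, infected with stationary-phase L. amazonensis promastigotes (1:10) at 35 °C for 2 h, washed, held 24 h drug-free, then exposed to compound for 96 h. Bouin-fixed, Giemsa-stained; percentage of infected cells scored, IC₅₀ from hyperbolic inhibition function I = Imax·C/(IC₅₀+C).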

[3] = tested on: Leishmania amazonensis; assay: In vitro inhibitory concentration against Leishmania amazonensis promastigotes; format: functional, organism-based
Outline: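 L. amazonensis MHOM/BR/75/Josefa promastigotes (mouse-passaged) in Warren's medium with 10% fetal bovine serum at 25 °C; exponential-phase cells incubated with compound 96 h, counted by Neubauer hemocytometer. IC₅₀ from I = Imax·C/(IC₅₀+C), Imax 100%.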

[4] = tested on: Leishmania donovani; assay: In vitro inhibitory concentration against Leishmania donovani intracellular amastigotes; format: functional, organism-based
Outline: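 CD1 mouse starch-induced peritoneal macrophages in RPMI1640 + 10% HIFCS, 37 °C, 5% CO₂, infected with hamster-spleen L. donovani MHOM/ET/67/L82 amastigotes (5:1); after 24 h drug exposure for 5 days, overlay replaced day 3, top concentration 30 μg/mL, quadruplicates. Methanol-fixed, Giemsa-stained, scored microscopically; ED₅₀ by curve fitting; Pentostam positive control.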

[5] = tested on: Leishmania amazonensis; assay: (§1) Effect of compound on free sterol compositions of leishmania mexicana amazonensis promastigotes at a concentration of 0.1 uM; format: functional
Outline: (§2)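 L. mexicana amazonensis promastigotes grown in LIT medium with lactalbumin and 10% fetal calf serum at 26 °C without agitation; cultures started at 2 × 10⁶ cells/mL, drug added at 0.5–1 × 10⁷ cells/mL. Total lipids extracted, split into neutral and polar fractions by silicic acid chromatography, sterols analysed by gas-liquid chromatography; read-out is % 24-alkylated vs 24-nonalkylated sterols.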

[6] = In vitro inhibitory concentration against Trypanosoma cruzi epimastigotes; format: functional
Outline: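 T. cruzi Y strain epimastigotes in liver infusion tryptose medium with 10% fetal bovine serum at 28 °C; exponential-phase parasites incubated with compound 96 h, counted by Neubauer hemocytometer. IC₅₀ from I = Imax·C/(IC₅₀+C), Imax 100%.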

[7] = In vitro inhibitory concentration against Trypanosoma cruzi intracellular amastigotes; format: functional, cell-based
[8] = tested on: Leishmania amazonensis; assay: as §1; format: functional; outline: as §2; remark: listed apart in the source
[9] = tested on: Leishmania amazonensis; assay: Effect of compound on free sterol composition of leishmania mexicana amazonensis promastigotes at a concentration of 0 uM,; format: functional; outline: as §2
[10] = tested on: Leishmania amazonensis; assay: Effect of compound on free sterol compositions of leishmania mexicana amazonensis promastigotes at a concentration of 1.0 uM; format: functional; outline: as §2
[11] = tested on: Leishmania amazonensis; assay: Effect of compound on free sterol compositions of leishmania mexicana amazonensis promastigotes at a concentration of 0.01 uM; format: functional; outline: as §2
[12] = tested on: Leishmania amazonensis; assay: Effect on free sterol compositions of leishmania mexicana amazonensis promastigotes at a concentration of 0.1 uM; format: functional; outline: as §2

Row | IC50 [2] | IC50 [3] | IC50 [4] | Structure (SMILES) | IC50 [1] | Effect [5] | IC50 [6] | IC50 [7] | Effect [8] | Effect [9] | Effect [10] | Effect [11] | Effect [12]
1 | 0.01 µM | 0.1 µM | 8.9 µM | CC(O)(C1CCCCN1)[C@H]1CC[C@H]2[C@@H]3CCC4C[C@@H](O)CC[C@]4(C)[C@H]3CC[C@]12C (some centres undefined) | 11.9 µM | 64.2% | 0.94 µM | 7.4 µM | 11.1% | 9.8% |  |  | 
2 |  |  | 37.9 µM | CCC(=O)N1CCCC(C(C)(O)[C@H]2CC[C@H]3[C@@H]4CCC5C[C@@H](O)CC[C@]5(C)[C@H]4CC[C@]23C)C1 (some centres undefined) | 336 µM |  |  | 64.6 µM | 11.7% |  | 49.7% |  | 
3 |  |  | 23.1 µM | CCC(=O)N1CCCCC1C(C)(O)[C@H]1CC[C@H]2[C@@H]3CCC4C[C@@H](O)CC[C@]4(C)[C@H]3CC[C@]12C (some centres undefined) | 11.1 µM | 4.4% |  | 22.8 µM | 17.7% |  |  |  | 
4 | 8 µM | 10.3 µM | > 52 µM | CCC(=O)N1CCCCC1C(C)(O)[C@H]1CC[C@H]2[C@@H]3CCC4C[C@@H](O[Si](C)(C)C(C)(C)C)CC[C@]4(C)[C@H]3CC[C@]12C (some centres undefined) | > 520 µM |  | 1 µM | > 52 µM |  |  |  |  | 
5 |  |  | 4.8 µM | CC(O)(C1CCCNC1)[C@H]1CC[C@H]2[C@@H]3CCC4C[C@@H](O)CC[C@]4(C)[C@H]3CC[C@]12C (some centres undefined) | 29.2 µM | 63.7% |  | 18 µM | 13.1% |  |  |  | 
6 | 1 µM | 1.21 µM | > 52 µM | CCC(=O)N1CCCC(C(C)(O)[C@H]2CC[C@H]3[C@@H]4CCC5C[C@@H](O[Si](C)(C)C(C)(C)C)CC[C@]5(C)[C@H]4CC[C@]23C)C1 (some centres undefined) | > 520 µM |  | 0.6 µM | > 52 µM |  |  |  |  | 

More lines, now with the values behind:

Row | Structure (SMILES) | IC50 [2] | IC50 [3] | IC50 [4] | IC50 [1] | Effect [5] | IC50 [6] | IC50 [7] | Effect [8] | Effect [9] | Effect [10] | Effect [11] | Effect [12]
7 | CC(O)(C1CCCCN1)[C@H]1CC[C@H]2[C@@H]3CCC4C[C@@H](O[Si](C)(C)C(C)(C)C)CC[C@]4(C)[C@H]3CC[C@]12C (some centres undefined) | 0.02 µM | 1.09 µM | > 58 µM | > 579 µM | <1% | 0.6 µM | 50 µM | 8.5% |  |  |  | 
8 | CC(O)(c1ccccn1)[C@H]1CC[C@H]2[C@@H]3CCC4C[C@@H](O[Si](C)(C)C(C)(C)C)CC[C@]4(C)[C@H]3CC[C@]12C (some centres undefined) | 1 µM | 1.88 µM | > 59 µM | > 586 µM |  | 0.68 µM | > 59 µM |  |  |  |  | 
9 | CC(O)(c1cccnc1)[C@H]1CC[C@H]2[C@@H]3CCC4C[C@@H](O)CC[C@]4(C)[C@H]3CC[C@]12C (some centres undefined) | 3 µM | 4.24 µM | 23.4 µM | > 755 µM | 41.9% | 0.62 µM | 13.3 µM | 12.4% |  |  | 4.7% | 3.1% and 4.1% and 11.1%
10 | CC(O)(c1ccncc1Cl)[C@H]1CC[C@H]2[C@@H]3CCC4C[C@@H](O[Si](C)(C)C(C)(C)C)CC[C@]4(C)[C@H]3CCC12C (some centres undefined) |  |  | > 55 µM | 234 µM |  |  | > 55 µM |  |  |  |  | 
11 | CC(O)(c1ccncc1)[C@H]1CC[C@H]2[C@@H]3CCC4C[C@@H](O[Si](C)(C)C(C)(C)C)CC[C@]4(C)[C@H]3CC[C@]12C (some centres undefined) | 2 µM | 3.21 µM | 15 µM | 574 µM |  | 0.67 µM | 6.1 µM |  |  |  |  | 
12 | CC(O)(c1ccncc1Cl)[C@H]1CC[C@H]2[C@@H]3CCC4C[C@@H](O)CC[C@]4(C)[C@H]3CC[C@]12C (some centres undefined) |  |  | > 69 µM | < 0.7 µM |  |  | 50 µM |  |  |  |  | 
13 | CC(O)(c1ccccn1)[C@H]1CC[C@H]2[C@@H]3CCC4C[C@@H](O)CC[C@]4(C)[C@H]3CC[C@]12C (some centres undefined) | 1 µM | 1.14 µM | 14.6 µM | 11.3 µM | 1.6% | 1.03 µM | 32.9 µM | 15.5% |  |  |  | 
14 | CC(O)(c1cccnc1)[C@H]1CC[C@H]2[C@@H]3CCC4C[C@@H](O[Si](C)(C)C(C)(C)C)CC[C@]4(C)[C@H]3CC[C@]12C (some centres undefined) | 1.5 µM | 1.75 µM | 13.9 µM | > 586 µM |  | 1.2 µM | 51.2 µM |  |  |  |  | 6.6%
15 | CC(O)(c1ccncc1)[C@H]1CC[C@H]2[C@@H]3CCC4C[C@@H](O)CC[C@]4(C)[C@H]3CC[C@]12C (some centres undefined) | 3 µM | 3.41 µM | 11.3 µM | 30.7 µM |  | 0.68 µM | 35 µM |  |  |  |  | 
16 | CC(O)(C1CCCNC1)[C@H]1CC[C@H]2[C@@H]3CCC4C[C@@H](O[Si](C)(C)C(C)(C)C)CC[C@]4(C)[C@H]3CC[C@]12C (some centres undefined) | 1 µM | 1.4 µM | 6.4 µM | 2.5 µM |  | 1.01 µM | 42.1 µM |  |  |  |  | 
